Results from ChEMBL document CHEMBL1123005, “1-Azacycloalkyl-1,4-benzodiazepin-2-ones with antianxiety-antidepressant actions” (J Med Chem, 1985).
Active and inactive are the calls of the source. No cut-off for these calls is given here.

Experiments:
[1] = molecular target: GABA-A receptor; anion channel (Rattus norvegicus) (UniProt O09028+P15431+P18506+P18508+P19969+P20236+P23574+P23576+P28471+P28473+P30191+P62813+P63079+P63138+Q91ZM7+Q9ES14); experiment: Binding constant was determined by displacing potential to [3H]-diazepam binding in cerebral cortex homogenates of rat; assay type: tissue-based
How it was run: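 Wistar rat cerebral cortex homogenate incubated with compound and 2 nM [3H]diazepam at 0 °C for 60 min. Bound label trapped on glass filters and counted by scintillation. Ki = IC50/(1 + L/Kd).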

Mus musculus [2] = experiment: Effective dose against pentylenetetrazole intoxicity in mice administered orally; assay type: functional
Mus musculus [3] = experiment: Effective dose against tetrabenazine induced ptosis in mice administered orally; assay type: functional
How it was run: (§1)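 Male DS mice, 20-27 g, groups of five. Compound given po or sc in saline or gum arabic at 0.1 mL/10 g. Tetrabenazine 50 mg/kg sc given 1, 4 or 24 h later. Ptosis scored 1-4 at 1 h after TBZ, with ridit transformation. Dose for 50% prevention by regression.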

Mus musculus [4] = experiment: Effective dose against pentylenetetrazole intoxicity in mice administered orally; NE = not effective at dose 50 mg/kg; assay type: functional, organism-based; parameters: dose 50 mg/kg
Mus musculus [5] = experiment: Effective dose against pentylenetetrazole intoxicity in mice administered subcutaneously; NE = not effective at dose 10 mg/kg; assay type: functional, organism-based; parameters: dose 10 mg/kg
Mus musculus [6] = experiment: Effective dose against tetrabenazine induced ptosis in mice administered subcutaneously; assay type: functional; conditions: sc; how it was run: as §1
Mus musculus [7] = experiment: Effective dose against pentylenetetrazole intoxicity in mice administered through subcutaneous route; NE = no effect at 10 mg/kg; assay type: functional, organism-based; parameters: dose 10 mg/kg
Mus musculus [8] = experiment: Effective dose against pentylenetetrazole intoxicity in mice administered orally; NE = no effect at 200 mg/kg; assay type: functional, organism-based; parameters: dose 200 mg/kg
[9] = Acute toxicity was measured in mice after peroral administration; assay type: organism-based; conditions: mouse, in vivo, po
How it was run: (§2)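 Male DS mice, 20-26 g, given compound orally; mortality checked the day after treatment in groups of 10. LD50 by probit method, or by up-and-down method of Brownlee et al. (n = 5) where estimated.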

Rattus norvegicus [10] = species: Rattus norvegicus; experiment: Inhibitory activity against uptake of [3H]norepinephrine into rat brain synaptosomes.; assay type: functional
How it was run: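 P2 synaptosomes from male Wistar rat cerebral cortex incubated with [3H]norepinephrine at 37 °C for 20 min, with compound at 5-6 concentrations. Stopped by Krebs-Henseleit dilution and glass-fibre filtration, then scintillation counting. IC50 taken as the concentration giving 50% uptake inhibition.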

Rattus norvegicus [11] = experiment: Percent inhibition against anticonflict effect in rats when administered through oral route; at 32 mg/kg; assay type: functional
How it was run: (§3)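 Wistar rats in groups of 5-8, Geller-Seifter conflict procedure. Rats trained to lever-press for food on a variable-interval 60-s schedule. Oral dosing. A dose counted positive when shocks exceeded 12 or shock ratio exceeded 4 over four consecutive tone periods. ED50 with 95% limits by probit.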

Mus musculus [12] = experiment: Effective dose against pentylenetetrazole intoxicity in mice administered through subcutaneous route; assay type: functional; conditions: sc
Rattus norvegicus [13] = experiment: Effective dose was evaluated by their anticonflict effect in rats when administered through oral route; assay type: functional; how it was run: as §3
Mus musculus [14] = experiment: Effective dose against pentylenetetrazole intoxicity in mice administered orally;NE = no effect at 50 mg/kg; assay type: functional, organism-based; parameters: dose 50 mg/kg
Mus musculus [15] = experiment: Percent inhibition against tetrabenazine induced ptosis in mice administered subcutaneously 50 mg/kg; assay type: functional; conditions: sc, route subcutaneous; how it was run: as §1
Mus musculus [16] = experiment: Percent inhibition against tetrabenazine induced ptosis in mice administered orally at 100 mg/kg; assay type: functional; conditions: route oral; how it was run: as §1
Mus musculus [17] = experiment: Percent inhibition against tetrabenazine induced ptosis in mice administered subcutaneously at 50 mg/kg; assay type: functional; conditions: sc, route subcutaneous; how it was run: as §1
Mus musculus [18] = experiment: Effective dose against pentylenetetrazole intoxicity in mice administered through subcutaneous route;NE= no effect at 10 mg/kg; assay type: functional, organism-based; parameters: dose 10 mg/kg
[19] = Acute toxicity was measured in mice after peroral administration (805-1213); assay type: organism-based; conditions: mouse, in vivo, po; how it was run: as §2
Rattus norvegicus [20] = experiment: Percent inhibition was evaluated by their anticonflict effect in rats when administered through oral route at 32 mg/kg; assay type: functional; how it was run: as §3
Mus musculus [21] = experiment: Effective dose against pentylenetetrazole intoxicity in mice administered orally; NE = no effect at 50 mg/kg; assay type: functional, organism-based; parameters: dose 50 mg/kg
Mus musculus [22] = experiment: Effective dose against pentylenetetrazole intoxicity in mice administered subcutaneously; NE= no effect at 100 mg/kg; assay type: functional, organism-based; parameters: dose 100 mg/kg
Mus musculus [23] = experiment: Effective dose against pentylenetetrazole intoxicity in mice administered orally; NE= no effect at 50 mg/kg; assay type: functional, organism-based; parameters: dose 50 mg/kg
Mus musculus [24] = experiment: Effective dose against pentylenetetrazole intoxicity in mice administered through subcutaneous route; NE = no effect at dose 10 mg/kg; assay type: functional, organism-based; parameters: dose 10 mg/kg
Mus musculus [25] = experiment: Effective dose against pentylenetetrazole intoxicity in mice administered through subcutaneous route;NE = no effect at 10 mg/kg; assay type: functional, organism-based; parameters: dose 10 mg/kg
Rattus norvegicus [26] = experiment: Effective dose against anticonflict effect in rats when administered through oral route; assay type: functional; how it was run: as §3
Mus musculus [27] = experiment: Percent inhibition against tetrabenazine induced ptosis in mice administered orally at 50 mg/kg; assay type: functional; conditions: route oral; how it was run: as §1
[28] = Mus musculus, po, read-out: ED50

Row | Structure (SMILES) | K2 [1] [µM] | ED50 (Mus musculus [2]; [28]) [mg/kg] | ED50 (Mus musculus [3]; [28]) [mg/kg] | ED50 (Mus musculus [6]) [mg/kg] | also measured
1 | CN1CCC(N2C(=O)CN=C(c3ccccc3F)c3cc(Cl)ccc32)C1 (stereo unspecified) | 0.2 | 1.1 | 3.69 | – | –
2 | CN1CCC(N2C(=O)CN=C(c3ccccc3Cl)c3cc(F)ccc32)CC1 | 0.014 | 5.2 | 59.3 | – | –
3 | CN1CCC(N2C(=O)CN=C(c3ccccc3)c3ccccc32)CC1 | – | – | 0.38 | 0.26 | ED50 (Mus musculus [4]): inactive; ED50 (Mus musculus [5]): inactive
4 | O=C1CN=C(c2ccccc2)c2ccccc2N1C1CCNCC1 | 1.3 | – | 0.26 | 0.06 | ED50 (Mus musculus [7]): inactive; ED50 (Mus musculus [8]): inactive; LD50 [9]: 1240 mg/kg; IC50 (Rattus norvegicus [10]): 29 nM; inhibition in vivo at 32 mg/kg (Rattus norvegicus [11]): 20%
5 | CN1CCC(N2C(=O)CN=C(c3ccccc3F)c3cc(Cl)ccc32)CC1 | – | 2.7 | 2.13 | 1.3 | ED50 (Mus musculus [12]): 0.71 mg/kg; ED50 (Mus musculus [2]): 5.28 mg/kg; ED50 (Mus musculus [3]): 1.12 mg/kg; ED50 (Rattus norvegicus [13]): 3.67 mg/kg
6 | O=C1CN=C(c2ccccc2Cl)c2cc(F)ccc2N1C1CCNCC1 | 0.012 | 29.4 | 13.5 | – | IC50 (Rattus norvegicus [10]): 877 nM
7 | CN1CCC(N2C(=O)CN=C(c3ccccc3F)c3cc(Cl)c(Cl)cc32)CC1 | 0.8 | – | – | – | ED50 (Mus musculus [14]): inactive; ED50 (Mus musculus [7]): inactive; inhibition in vivo at 50 mg/kg (Mus musculus [15]): 64%
8 | CN1CCCC(N2C(=O)CN=C(c3ccccc3Cl)c3cc(Cl)ccc32)C1 (stereo unspecified) | 0.016 | 12 | – | – | inhibition in vivo at 100 mg/kg (Mus musculus [16]): 21%
9 | CCOC(=O)N1CCC(N2C(=O)CN=C(c3ccccc3Cl)c3cc(Cl)ccc32)CC1 | 0.02 | 1.95 | – | – | inhibition in vivo at 50 mg/kg (Mus musculus [17]): 16%
10 | CN1CCC(N2C(=O)CN=C(c3ccccc3F)c3cc(N(C)C)ccc32)CC1 | 8.3 | – | – | 0.7 | ED50 (Mus musculus [18]): inactive
11 | O=C1CN=C(c2ccccc2F)c2cc(F)ccc2N1C1CCNCC1 | 0.15 | 32.1 | 0.38 | – | ED50 (Mus musculus [2]): 27.55 mg/kg; LD50 [19]: 939 mg/kg; IC50 (Rattus norvegicus [10]): 79 nM; inhibition in vivo at 32 mg/kg (Rattus norvegicus [20]): 50%
12 | O=C1CN=C(c2ccccc2)c2cc(Br)ccc2N1C1CCNCC1 | 0.57 | 38.8 | 0.76 | – | IC50 (Rattus norvegicus [10]): 402 nM
13 | CN1CCC(N2C(=O)CN=C(c3ccccc3F)c3cccc(Cl)c32)CC1 | 4.7 | – | – | 2.66 | ED50 (Mus musculus [7]): inactive
14 | O=C1CN=C(c2ccccc2F)c2ccccc2N1C1CCNCC1 | 0.15 | – | – | 0.07 | ED50 (Mus musculus [7]): inactive; ED50 (Mus musculus [21]): inactive
15 | CN1CCC(N2C(=O)CN=C(c3ccccc3F)c3ccc(Cl)cc32)CC1 | 0.69 | – | – | – | ED50 (Mus musculus [22]): inactive; inhibition in vivo at 50 mg/kg (Mus musculus [17]): 34%; ED50 (Mus musculus [23]): inactive
16 | CCOC(=O)N1CCC(N2C(=O)CN=C(c3ccccc3F)c3cc(Cl)ccc32)CC1 | 0.038 | 9.09 | – | – | ED50 (Mus musculus [12]): 11.1 mg/kg; inhibition in vivo at 50 mg/kg (Mus musculus [17]): 67%
17 | O=C1C(O)N=C(c2ccccc2F)c2ccccc2N1C1CCNCC1 (stereo unspecified) | 0.36 | – | – | 0.23 | ED50 (Mus musculus [24]): inactive
18 | CN1CCC(N2C(=O)CN=C(c3cccc(Cl)c3)c3cc(Cl)ccc32)CC1 | 23 | – | – | 19.3 | ED50 (Mus musculus [25]): inactive
19 | CN1CCC(N2C(=O)CN=C(c3ccccc3)c3cc(Br)ccc32)CC1 | 0.415 | 21.4 | 2.88 | – | ED50 (Rattus norvegicus [26]): 17.4 mg/kg
20 | O=C1CN=C(c2ccccc2Cl)c2cc(Cl)ccc2N1C1CCCNC1 (stereo unspecified) | 0.013 | 16.2 | – | – | inhibition in vivo at 50 mg/kg (Mus musculus [27]): 57%
